The list is not random: actives were taken first. Their share in the collection is about 2.6%.
Yeast lifespan up: extends the lifespan of yeast; S. cerevisiae growth with nicotinamide, OD615; deaD strain in restrictive glucose medium; inhibition of the nicotinamide effect, % at 10 µM; actives 0.68% (n = 130,000);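 active = inhibition above a set limit, placed 3 SD over the median of all compounds, cut at about 26% in these data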;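 also: 0% = nicotinamide-treated wells and 100% = cells grown without nicotinamide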
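Measured by: optical density (absorbance) at 615 nm; System: modified budding yeast, DeaD strain; Medium: restrictive CSMM-D dextrose medium; Timing: 4 h preincubation then 48 h treatment at 30 °C.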
Yeast growth inh: reduces growth of yeast BB579 in restrictive medium. actives 0.51% (n = 140,000). S. cerevisiae BB579 growth, OD615, 48 h. inhibition, % at 10 µM;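 active = inhibition above a set limit, 3 SD over the mean compound inhibition, cut at about 44% in these data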
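controls = amphotericin B 10 µg/mL, positive | assay system = DeaD yeast strain BB579 | schedule = 48 h compound exposure at 30 °C after 4 h preincubation | detection = OD615 turbidity measurement | medium = restrictive CSMM-D medium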
RAM inhibit: yeast RAM network inhibition; S. cerevisiae dse1pr::URA3 reporter, 5-FOA growth OD615, 2 d; analog-sensitive cbk1-as2 kinase mutant strain; inhibition, % at 50 µM; actives 1.8% (n = 190,000);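 active = inhibition above a set limit, 3 SD over mean compound inhibition, cut at about 8.4% in these data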;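 also: 0% = DMSO-only wells with no growth and 100% = 10 µM 1-NA-PP1 full growth; inhibition rescues growth on 5-FOA so higher OD means more RAM inhibition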
An asterisk follows results filed as active; nt = no result shown.

SMILES	Yeast lifespan up	Yeast growth inh	RAM inhibit
Cc1[nH]n(-c2ccccc2)c(=O)c1/C=N/O	-14	5	0
N#Cc1c(NC(=O)CCn2cnc3ccccc3c2=O)oc(-c2ccccc2)c1-c1ccccc1	-10	-71	8
COc1ccc(NC(=O)c2c(C(F)(F)F)nn(C)c2SCc2ccccc2)cc1	15	-16	4
O=C(CCN1CCCCCC1)Nc1ccc(F)cc1	64*	-58	1
O=C(NC(=S)NCc1ccccc1)c1ccccc1[N+](=O)[O-]	nt	nt	2
Cn1cc(CNC(=O)c2cc(-c3ccc(Br)cc3)nc3ccccc23)cn1	nt	nt	8.8*
Cn1nc(C(=O)Nc2nc3ccccc3[nH]2)c2ccccc2c1=O	-4	-13	1
O=c1c(Cc2ccccc2)c(O)ccn1Cc1ccc2c(c1)OCO2	nt	nt	1
CC(=O)C(N=Nc1ccccc1)(Sc1nnc(-c2ccccc2)n1-c1ccccc1)C(=O)Nc1ccccc1 (stereo unspecified)	-6	-30	2
CCOc1c(Br)cc(/C=C2/SC(=O)N(CC(=O)N3CCCC3)C2=O)cc1OC	-10	0	1
CC(OC(=O)CCCN1C(=O)c2ccccc2C1=O)C(=O)Nc1ncc(Cl)cc1Cl (stereo unspecified)	30*	-13	2
O=C(N[C@@H](Cc1ccc(O)cc1)C(=O)O)c1cccnc1	nt	nt	1
CN(C)CC(C)(C)CNS(=O)(=O)c1ccc(OC(F)(F)F)cc1	nt	nt	-1
Cc1nn(-c2ccc(F)cc2)c2sc(C(=O)O)cc12	-9	43*	1
COc1cccc(-c2cc(C(=O)Nc3ccccc3SC)no2)c1	5	-40	8
C=CCn1c(C)cc(C(=O)CSc2nnc(Cc3ccccc3)o2)c1C	0	34	9.8*
COCCNc1ccc([N+](=O)[O-])cc1C(=O)Nc1cccc(C)n1	nt	nt	1
c1ccc2oc(-c3ccc(Nc4nc(N5CCCC5)nc(N5CCOCC5)n4)cc3)nc2c1	nt	nt	8
CC(=O)OCCNc1cc(N2CCN(C)CC2)c2noc3c2c1C(=O)c1ccccc1-3	1	-44	10*
CN=C1SC(CC(=O)Nc2c(C)cccc2C)C(=O)N1/N=C/c1cccs1 (stereo unspecified)	-4	-27	2
O=C(N/N=C/c1ccccc1OCc1ccccc1)c1cccs1	7	-22	4
O=C1OCC(CO)(CO)N=C1NNc1ccccc1Cl	-19	98*	-1
CC(=O)c1ccccc1C(=O)NCc1cccnc1	8	-18	1
C[C@H](N)c1nnc(SCc2c(Cl)cccc2Cl)o1	3	-32	1
CCOC(=O)CSc1nnc(CSc2nc3sc4c(c3c(=O)[nH]2)CCC4)n1C	-8	-60	8.7*
SMILES	Yeast lifespan up	Yeast growth inh	RAM inhibit
Cc1ccc2oc(C(Cl)(Cl)Cl)cc(=O)c2c1	14	-11	2
COc1cccc(C(=O)OCC(=O)NCCc2ccccc2)c1OC	nt	nt	2
Cc1ccc(NC(=O)CCn2nc([N+](=O)[O-])cc2C)nc1	27*	-12	0
CCOC(=O)CC(NC(=O)Cn1nnc(-c2ccccc2F)n1)c1ccc(OC)cc1 (stereo unspecified)	nt	nt	9.7*
CCn1cc(CNC(=O)CCc2nnc(CCC3CCCCC3)o2)cn1	nt	nt	0
O=C(O)CCCC(=O)N1CCc2cc(S(=O)(=O)NCc3ccc(F)cc3)ccc21	nt	nt	1
CN(C)c1nc(SCCOC(=O)c2ccccc2)nc(N(C)C)n1	-22	-6	1
CCOC(=O)C1(Cc2ccc(Cl)cc2)CCN(C(=O)c2ccoc2)CC1	nt	nt	-1
CCOC(=O)C1=C(O)/C(=C/c2ccc(OCC(=O)O)c(OCC)c2)SC1=Nc1ccc(OC)cc1	6	-34	9.4*
COc1cc(C(=O)NC2=C(C#N)CCC2)cc(OC)c1OC	nt	nt	1
CCn1c2ccccc2c2cc(NC(=O)c3cc(OC)cc(OC)c3)ccc21	-1	-30	8.6*
CCOc1ccccc1-c1nc(C(N)=O)c2[nH]c(=O)n(-c3ccccc3)c2n1	-5	-26	9.7*
COc1ccccc1CNC(=O)C(CCSC)NS(=O)(=O)c1ccc2c(c1)oc(=O)n2C (stereo unspecified)	87*	-9	0
CCOC(=O)C1CCN(C(=O)N(CC)CC)CC1	nt	nt	0
CCOCCCNC(=O)/C(C#N)=C/c1ccc(C(=O)OC)cc1	nt	nt	2
CC1=CC(C)[C@H](/C=N/n2c(=O)[nH]c3c([nH]c4ccc(Br)cc43)c2=O)C(C)C1 (stereo partly specified)	nt	nt	3
C=CCN(CC=C)S(=O)(=O)c1ccc(NC(=S)NC(=O)/C=C/c2ccccc2)cc1	-8	-17	10*
Cc1ccc(N(CC(=O)NCCSCc2ccco2)S(=O)(=O)c2ccc(F)cc2)cc1	nt	nt	4
O=C(OCc1ccc(C(=O)c2ccccc2)cc1)c1cccc(-c2nnc(-c3ccccc3)o2)c1	0	-59	5
O=C(O)c1cc([N+](=O)[O-])c(N2CCCC2)c([N+](=O)[O-])c1	-1	-1	3
CCOC(=O)c1cc(NC(=O)c2ccccc2)c(=O)oc1-c1ccccc1	2	-54	9.5*
S=C(NCc1ccccc1)N1CCN(c2cccc(Cl)c2)CC1	nt	nt	8.5*
O=S(=O)(N/N=C\C=C\c1ccccc1)c1ccc(Cl)cc1	-5	-4	2
COc1ccc(/C=C/C(=O)NCCn2c(C)cc3ccccc32)cc1OC	-5	-1	6
COc1ccc(N2CCN(c3oc(COc4ccc(Cl)cc4Cl)nc3C#N)CC2)cc1	-6	-13	3
SMILES	Yeast lifespan up	Yeast growth inh	RAM inhibit
O=C(Nc1ccccc1)C1=C[C@H](c2csc3ccccc23)C[C@H](OCCCCO)O1	nt	nt	11*
Cc1ccc2c(c1)c(N=Nc1cccc(C(=O)O)c1)c(O)n2C	nt	nt	3
Cc1cc([N+](=O)[O-])nn1CC(=O)Nc1ccc(Cl)cn1	nt	nt	4
CCC(C(=O)OCC(=O)Nc1cccc(C(C)=O)c1)c1ccccc1 (stereo unspecified)	nt	nt	3
Cc1ccc(C(=O)NC(=S)Nc2nc(-c3cccc([N+](=O)[O-])c3)cs2)c(Cl)c1	nt	nt	1
Cc1ccc(-c2cc(-c3ccccc3[N+](=O)[O-])[nH]n2)c(O)c1	-11	-27	2
CCOC(=O)C(=O)Nc1ccccc1C(=O)NCc1ccccc1	nt	nt	0
CCSC(C)CC1CC(=O)CC(=O)C1 (stereo unspecified)	18	-18	1
CCN(c1ccccc1)c1nc2ccsc2c(=O)s1	-14	-24	8.5*
COc1ccc(-c2cc(-c3ccccc3)n[nH]2)c(O)c1	nt	nt	-1
CC1(C)CC(=O)C(C(=O)Cc2ccccc2[N+](=O)[O-])C(=O)C1	58*	-35	-1
Cc1ccc(C2CC(c3cccs3)=NN2C(=O)CSC2=NN3CCCC(=O)N=C3S2)cc1 (stereo unspecified)	0	-32	3
COCCn1c(-c2ccc(OC)cc2)nc2ccccc21	-12	-30	0
Oc1ccc(N=Nc2cccc(Cl)c2)cc1C=Nc1ccc(N2CCOCC2)cc1	-7	79*	0
C/C(CCc1ccccc1)=N/NC(=O)C(=O)NC(C)c1ccccc1 (stereo unspecified)	nt	nt	0
CCCCN1C(=O)/C(=c2\sc3nc(=O)c(-c4ccccc4)nn3c2=O)c2ccccc21	-8	-31	2
